Key:
[1] = system: Mus musculus; assay: Reduction in serum triglyceride in CF1 mice on day 14 following 20 mg/kg i.p. o.d. for 16 days.; conditions: ip
[2] = system: Mus musculus; assay: Reduction in serum cholesterol in CF1 mice on day 16 following 20 mg/kg i.p. o.d. for 16 days.; type: functional; conditions: ip, 384 h, route intraperitoneal
In short: (§1)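 Mice dosed at 20 mg/kg per day for 16 days. On days 9 and 16, blood was taken by tail-vein bleeding into nonheparinized microcapillary tubes and spun for 3 min to give serum. Serum cholesterol was measured by a modified Liebermann–Burchard reaction.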

[3] = system: Mus musculus; assay: Reduction in serum cholesterol in CF1 mice on day 9 following 20 mg/kg i.p. o.d. for 16 days.; type: functional; conditions: ip, route intraperitoneal
In short: as §1

SMILES	serum triglyceride % inhibition at 20 mg/kg [1]	inhibition in vivo at 20 mg/kg [2]	inhibition in vivo at 20 mg/kg [3]
CCOC(=O)CCN(C(C)=O)C(C)=O	11%	25%	11%
CC(=O)N(CCC(=O)O)C(C)=O	21%	21%	20%
CC(=O)CCN(C(C)=O)C(C)=O	20%	30%	14%
O=C(O)CCN1C(=O)CCC1=O	44%	39%	32%
CC(=O)CCn1c(=O)c2ccccc2c2ccccc2c1=O	10%	23%	23%
CCCCN1C(=O)CCC1=O	35%	15%	0%
CC(=O)CCN(C(=O)c1ccccc1)C(=O)c1ccccc1	39%	26%	23%
CCOC(=O)CCN1C(=O)CCC1=O	23%	23%	11%
O=C(NC(=O)c1ccccc1)c1ccccc1	7%	35%	14%
CCCCn1c(=O)c2ccccc2c2ccccc2c1=O	48%	23%	22%
O=c1[nH]c(=O)c2ccccc2c2ccccc12	19%	18%	19%
O=C(O)CCn1c(=O)c2ccccc2c2ccccc2c1=O	25%	16%	12%
CCCCN(C(C)=O)C(C)=O	0%	20%	11%
CCCCN(C(=O)c1ccccc1)C(=O)c1ccccc1	30%	19%	23%
CC(=O)CCN1C(=O)CCC1=O	25%	10%	12%
CCOC(=O)C(C)(C)Oc1ccc(Cl)cc1 [CLOFIBRATE]	25%	13%	12%
CC(=O)NC(C)=O [DIACETAMIDE]	2%	18%	4%
O=C1NC(=O)c2ccccc21 [PHTHALIMIDE]	56%	43%	37%
O=C1CCC(=O)N1 [SUCCINIMIDE]	32%	27%	2%
